# Columns and labels:
# Type in all cases: functional
# [1] = test system: Mycolicibacterium smegmatis; assay: Antimicrobial activity against Mycobacterium smegmatis UFPEDA 71 after 20 hrs by twofold serial dilution technique; conditions: UFPEDA 71, 20 h
# Summary of the method: (§1)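 MIC was determined by twofold serial dilution. Bacteria were tested in plates at 10⁵ CFU/plate and read after 20 h. C. albicans was tested in tubes at 10³ CFU/tube and read after 48 h. All incubations were at 35 °C. Medium plus DMSO served as the negative control.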
# Enterococcus faecalis [2] = assay: Antimicrobial activity against multidrug-resistant Enterococcus faecalis H.C. 21944 isolate after 20 hrs by twofold serial dilution technique; conditions: H.C. 21944, 20 h
# Summary of the method: (§2)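 Twofold serial dilution MIC in agar plates against Gram-positive strains and multidrug-resistant clinical isolates. Inoculum applied was 10⁵ CFU/plate. Plates with culture medium plus DMSO served as negative control. MIC was read after incubation at 35 °C for 20 h.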
# Escherichia coli [3] = assay: Antimicrobial activity against Escherichia coli UFPEDA 224 at 10 ug/disk after 24 hrs by disk diffusion method; conditions: UFPEDA 224, 24 h, read-out: IZ
# Summary of the method: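 Preliminary screen: 6 mm paper disks bearing the agent placed on agar plates inoculated with a standardized microbial suspension. Negative control was DMSO-only disks. Inhibition zones are means of n = 3; no zone or a mean zone below 7 mm was scored as no sensitivity.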
# Staphylococcus aureus [4] = assay: Antimicrobial activity against Staphylococcus aureus UFPEDA 01 after 20 hrs by twofold serial dilution technique; conditions: UFPEDA 01, 20 h; summary of the method: as §2
# Staphylococcus aureus [5] = assay: Antimicrobial activity against multidrug-resistant Staphylococcus aureus H.C. 20981 isolate after 20 hrs by twofold serial dilution technique; conditions: H.C. 20981, 20 h; summary of the method: as §2
# Staphylococcus [6] = assay: Antimicrobial activity against coagulase-negative Staphylococcus H.A.M. 278 isolate after 20 hrs by twofold serial dilution technique; conditions: H.A.M. 278, 20 h; summary of the method: as §1
# Enterococcus faecalis [7] = assay: Antimicrobial activity against multidrug-resistant Enterococcus faecalis H.C. 24708 isolate after 20 hrs by twofold serial dilution technique; conditions: H.C. 24708, 20 h; summary of the method: as §2
# Enterococcus faecalis [8] = assay: Antimicrobial activity against Enterococcus faecalis UFPEDA 138 after 20 hrs by twofold serial dilution technique; conditions: UFPEDA 138, 20 h; summary of the method: as §1
# Micrococcus luteus [9] = assay: Antimicrobial activity against Micrococcus luteus UFPEDA 06 at 10 ug/disk after 24 hrs by disk diffusion method; conditions: UFPEDA 06, 24 h, read-out: IZ
# Staphylococcus [10] = assay: Antimicrobial activity against coagulase-negative Staphylococcus H.A.M. 338 isolate after 20 hrs by twofold serial dilution technique; conditions: H.A.M. 338, 20 h; summary of the method: as §1
# Bacillus subtilis [11] = assay: Antimicrobial activity against Bacillus subtilis UFPEDA 16 after 20 hrs by twofold serial dilution technique; conditions: UFPEDA 16, 20 h; summary of the method: as §1
# Staphylococcus aureus [12] = assay: Antimicrobial activity against Staphylococcus aureus UFPEDA 01 at 10 ug/disk after 24 hrs by disk diffusion method; conditions: UFPEDA 01, 24 h, read-out: IZ
# Bacillus subtilis [13] = assay: Antimicrobial activity against Bacillus subtilis UFPEDA 16 at 10 ug/disk after 24 hrs by disk diffusion method; conditions: UFPEDA 16, 24 h, read-out: IZ
# Enterococcus faecalis [14] = assay: Antimicrobial activity against Enterococcus faecalis UFPEDA 138 at 10 ug/disk after 24 hrs by disk diffusion method; conditions: UFPEDA 138, 24 h, read-out: IZ
# Staphylococcus aureus [15] = assay: Antimicrobial activity against multidrug-resistant Staphylococcus aureus H.C. 20905 isolate after 20 hrs by twofold serial dilution technique; conditions: H.C. 20905, 20 h; summary of the method: as §2
# Enterococcus faecalis [16] = assay: Antimicrobial activity against multidrug-resistant Enterococcus faecalis H.C. 24962 isolate after 20 hrs by twofold serial dilution technique; conditions: H.C. 24962, 20 h; summary of the method: as §2
# Micrococcus luteus [17] = assay: Antimicrobial activity against Micrococcus luteus UFPEDA 06 after 20 hrs by twofold serial dilution technique; conditions: UFPEDA 06, 20 h; summary of the method: as §1
# Staphylococcus aureus [18] = assay: Antimicrobial activity against multidrug-resistant Staphylococcus aureus H.C. 20489 isolate after 20 hrs by twofold serial dilution technique; conditions: H.C. 20489, 20 h; summary of the method: as §2
# Enterococcus faecalis [19] = assay: Antimicrobial activity against multidrug-resistant Enterococcus faecalis H.C. 21752 isolate after 20 hrs by twofold serial dilution technique; conditions: H.C. 21752, 20 h; summary of the method: as §2
# Staphylococcus aureus [20] = assay: Antimicrobial activity against multidrug-resistant Staphylococcus aureus H.C. 21036 isolate after 20 hrs by twofold serial dilution technique; conditions: H.C. 21036, 20 h; summary of the method: as §2
# Staphylococcus aureus [21] = assay: Antimicrobial activity against multidrug-resistant Staphylococcus aureus H.C. 20794 isolate after 20 hrs by twofold serial dilution technique; conditions: H.C. 20794, 20 h; summary of the method: as §2
# Staphylococcus aureus [22] = assay: Antimicrobial activity against multidrug-resistant Staphylococcus aureus H.C. 21141 isolate after 20 hrs by twofold serial dilution technique; conditions: H.C. 21141, 20 h; summary of the method: as §2
# Serratia marcescens = assay: Antimicrobial activity against Serratia marcescens UFPEDA 398 at 30 ug/disk after 24 hrs by disk diffusion method; conditions: UFPEDA 398, 24 h, read-out: IZ
# Pseudomonas aeruginosa = assay: Antimicrobial activity against Pseudomonas aeruginosa UFPEDA 39 at 30 ug/disk after 24 hrs by disk diffusion method; conditions: UFPEDA 39, 24 h, read-out: IZ
# Escherichia coli [23] = assay: Antimicrobial activity against Escherichia coli UFPEDA 224 at 30 ug/disk after 24 hrs by disk diffusion method; conditions: UFPEDA 224, 24 h, read-out: IZ
# [24] = test system: Mycolicibacterium smegmatis; assay: Antimicrobial activity against Mycobacterium smegmatis UFPEDA 71 at 30 ug/disk after 24 hrs by disk diffusion method; conditions: UFPEDA 71, 24 h, read-out: IZ
compound,measurement,setting,value
CC1(C)S[C@@H]2[C@H](NC(=O)[C@H](N)c3ccccc3)C(=O)N2[C@H]1C(=O)O [AMPICILLIN],MIC,[1],64 mg/L
same,MIC,Enterococcus faecalis [2],≤ 1 mg/L
same,zone of inhibition at 10 µg/disc,Escherichia coli [3],20 mm
same,MIC,Staphylococcus aureus [4],2 mg/L
same,MIC,Staphylococcus aureus [5],2 mg/L
same,MIC,Staphylococcus [6],≤ 1 mg/L
same,MIC,Enterococcus faecalis [7],2 mg/L
same,MIC,Enterococcus faecalis [8],2 mg/L
same,zone of inhibition at 10 µg/disc,Micrococcus luteus [9],45 mm
same,MIC,Staphylococcus [10],≤ 1 mg/L
same,MIC,Bacillus subtilis [11],2 mg/L
same,zone of inhibition at 10 µg/disc,Staphylococcus aureus [12],38 mm
same,zone of inhibition at 10 µg/disc,Bacillus subtilis [13],28 mm
same,zone of inhibition at 10 µg/disc,Enterococcus faecalis [14],24 mm
same,MIC,Staphylococcus aureus [15],64 mg/L
same,MIC,Enterococcus faecalis [16],2 mg/L
same,MIC,Micrococcus luteus [17],2 mg/L
same,MIC,Staphylococcus aureus [18],≤ 1 mg/L
same,MIC,Enterococcus faecalis [19],2 mg/L
same,MIC,Staphylococcus aureus [20],32 mg/L
same,MIC,Staphylococcus aureus [21],2 mg/L
same,MIC,Staphylococcus aureus [22],≤ 1 mg/L
NC[C@H]1O[C@H](O[C@H]2[C@H](O)[C@@H](O[C@H]3O[C@H](CO)[C@@H](O)[C@H](N)[C@H]3O)[C@H](N)C[C@@H]2N)[C@H](O)[C@@H](O)[C@@H]1O [KANAMYCIN],zone of inhibition at 30 µg/disc,Serratia marcescens,45 mm
same,zone of inhibition at 30 µg/disc,Pseudomonas aeruginosa,20 mm
same,zone of inhibition at 30 µg/disc,Escherichia coli [23],15 mm
same,zone of inhibition at 30 µg/disc,[24],40 mm
